Source: ChEMBL document CHEMBL1148356, “Synthesis and biological evaluation of 3-heterocyclyl-7,8,9,10-tetrahydro-(7,10-ethano)-1,2,4-triazolo[3,4-a]phthalazines and analogues as subtype-selective inverse agonists for the GABA(A)alpha5 benzodiazepine binding site” (J Med Chem, 2004)

Legend:
[1] = biological target: T1, GABA-A receptor; alpha-5/beta-3/gamma-2 (Homo sapiens, UniProt P18507+P28472+P31644); assay: Binding affinity towards human alpha-5-beta-3-gamma-2 GABA-A receptor using [3H]Ro-151788 expressed in L(tk-) cells; type: cell-based
T1 sequence (P18507 whole entry): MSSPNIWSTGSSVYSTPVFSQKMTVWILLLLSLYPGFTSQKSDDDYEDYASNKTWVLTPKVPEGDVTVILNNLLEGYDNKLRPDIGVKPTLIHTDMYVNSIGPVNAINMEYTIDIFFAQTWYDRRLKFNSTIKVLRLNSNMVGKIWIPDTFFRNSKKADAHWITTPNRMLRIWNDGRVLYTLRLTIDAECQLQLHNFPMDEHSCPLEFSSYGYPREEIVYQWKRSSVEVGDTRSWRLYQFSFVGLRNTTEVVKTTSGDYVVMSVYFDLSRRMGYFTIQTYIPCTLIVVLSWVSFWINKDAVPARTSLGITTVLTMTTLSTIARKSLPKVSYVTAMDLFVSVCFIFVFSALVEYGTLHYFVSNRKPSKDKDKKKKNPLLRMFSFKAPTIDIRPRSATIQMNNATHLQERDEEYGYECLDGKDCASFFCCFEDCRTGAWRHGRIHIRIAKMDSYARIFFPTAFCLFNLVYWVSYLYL
T1 sequence (P28472 whole entry): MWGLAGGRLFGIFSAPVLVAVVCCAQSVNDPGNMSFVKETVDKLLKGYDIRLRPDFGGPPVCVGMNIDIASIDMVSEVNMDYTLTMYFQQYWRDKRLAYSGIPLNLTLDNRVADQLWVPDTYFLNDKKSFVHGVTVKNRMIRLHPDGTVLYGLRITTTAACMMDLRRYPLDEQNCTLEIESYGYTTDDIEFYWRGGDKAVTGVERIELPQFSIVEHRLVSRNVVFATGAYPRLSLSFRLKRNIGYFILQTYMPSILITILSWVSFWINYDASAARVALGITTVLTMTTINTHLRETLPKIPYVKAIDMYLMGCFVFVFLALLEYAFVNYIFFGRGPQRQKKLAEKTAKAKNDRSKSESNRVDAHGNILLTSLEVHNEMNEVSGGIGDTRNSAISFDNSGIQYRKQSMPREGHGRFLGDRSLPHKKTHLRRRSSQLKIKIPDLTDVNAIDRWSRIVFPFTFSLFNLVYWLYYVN
T1 sequence (P31644 whole entry): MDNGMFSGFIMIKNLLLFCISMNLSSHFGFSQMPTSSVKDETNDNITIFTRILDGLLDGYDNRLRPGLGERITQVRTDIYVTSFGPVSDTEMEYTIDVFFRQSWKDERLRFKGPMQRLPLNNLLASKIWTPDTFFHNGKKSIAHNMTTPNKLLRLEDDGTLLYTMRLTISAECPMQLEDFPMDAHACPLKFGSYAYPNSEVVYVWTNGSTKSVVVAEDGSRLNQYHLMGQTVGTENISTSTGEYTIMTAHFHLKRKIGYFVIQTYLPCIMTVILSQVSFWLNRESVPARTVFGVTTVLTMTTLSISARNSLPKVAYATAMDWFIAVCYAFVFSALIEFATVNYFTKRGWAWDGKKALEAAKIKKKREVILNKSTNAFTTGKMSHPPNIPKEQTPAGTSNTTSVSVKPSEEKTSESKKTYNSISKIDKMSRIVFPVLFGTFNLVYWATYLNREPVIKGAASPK

[2] = biological target: T2, GABA-A receptor; alpha-5/beta-3/gamma-2 (Homo sapiens) (UniProt P18507+P28472+P31644); assay: Percent change in electrophysiological response in Xenopus oocytes expressing Alpha-5-beta-3-gamma-2 GABA-A receptor; type: functional, cell-based; conditions: Oocyte
In short: (§1)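 Two-electrode voltage clamp on Xenopus oocytes injected with human GABA-A subunit cDNAs, 24-72 h expression, perfused with modified Barth's medium at pH 7.5, clamped between -40 and -70 mV. The GABA EC20 was titrated against a 3 mM GABA maximum. […] Result is % change of control current, mean ± SE of ≥4 oocytes.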

[3] = biological target: T3, GABA-A receptor; alpha-1/beta-3/gamma-2 (Homo sapiens) (UniProt P14867+P18507+P28472); assay: Percent change in electrophysiological response in Xenopus oocytes expressing Alpha1-beta3-gamma2 GABA-A receptor; type: functional, cell-based; conditions: Oocyte; in short: as §1
[4] = biological target: T4, GABA-A receptor; alpha-3/beta-3/gamma-2 (Homo sapiens) (UniProt P18507+P28472+P34903); assay: Percent change in electrophysiological response in Xenopus oocytes expressing Alpha3-beta3-gamma2 GABA-A receptor; type: functional, cell-based; conditions: Oocyte; in short: as §1
[5] = biological target: T5, GABA-A receptor; alpha-3/beta-3/gamma-2 (Homo sapiens, UniProt P18507+P28472+P34903); assay: Binding affinity towards human gamma-aminobutyric-acid A receptor alpha-3-beta-3-gamma-2 using [3H]Ro-151788 expressed in L(tk-) cells; type: cell-based
T5 sequence (P18507 whole entry): T1 sequence (P18507 whole entry)
T5 sequence (P28472 whole entry): T1 sequence (P28472 whole entry)
T5 sequence (P34903 whole entry): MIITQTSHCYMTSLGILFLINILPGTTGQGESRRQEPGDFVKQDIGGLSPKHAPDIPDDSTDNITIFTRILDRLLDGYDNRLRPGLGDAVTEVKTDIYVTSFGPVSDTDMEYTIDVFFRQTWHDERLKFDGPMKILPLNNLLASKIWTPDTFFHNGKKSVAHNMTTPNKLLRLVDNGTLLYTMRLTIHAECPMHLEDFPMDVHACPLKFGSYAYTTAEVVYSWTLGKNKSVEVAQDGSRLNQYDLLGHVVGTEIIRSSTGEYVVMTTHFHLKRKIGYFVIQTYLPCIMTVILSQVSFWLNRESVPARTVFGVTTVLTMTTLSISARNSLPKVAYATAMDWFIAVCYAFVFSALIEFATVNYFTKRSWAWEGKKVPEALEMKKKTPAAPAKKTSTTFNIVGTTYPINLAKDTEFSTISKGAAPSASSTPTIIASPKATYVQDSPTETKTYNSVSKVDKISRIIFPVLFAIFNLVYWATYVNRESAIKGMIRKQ

[6] = biological target: T6, GABA-A receptor; alpha-2/beta-3/gamma-2 (Homo sapiens) (UniProt P18507+P28472+P47869); assay: Percent change in electrophysiological response in Xenopus oocytes expressing Alpha2-beta3-gamma2 GABA-A receptor; type: functional, cell-based; conditions: Oocyte; in short: as §1
[7] = biological target: T7, GABA-A receptor; alpha-1/beta-3/gamma-2 (Homo sapiens, UniProt P14867+P18507+P28472); assay: Binding affinity towards human alpha-1-beta-3-gamma-2 GABA-A receptor using [3H]Ro-151788 expressed in L(tk-) cells; type: cell-based
T7 sequence (P14867 whole entry): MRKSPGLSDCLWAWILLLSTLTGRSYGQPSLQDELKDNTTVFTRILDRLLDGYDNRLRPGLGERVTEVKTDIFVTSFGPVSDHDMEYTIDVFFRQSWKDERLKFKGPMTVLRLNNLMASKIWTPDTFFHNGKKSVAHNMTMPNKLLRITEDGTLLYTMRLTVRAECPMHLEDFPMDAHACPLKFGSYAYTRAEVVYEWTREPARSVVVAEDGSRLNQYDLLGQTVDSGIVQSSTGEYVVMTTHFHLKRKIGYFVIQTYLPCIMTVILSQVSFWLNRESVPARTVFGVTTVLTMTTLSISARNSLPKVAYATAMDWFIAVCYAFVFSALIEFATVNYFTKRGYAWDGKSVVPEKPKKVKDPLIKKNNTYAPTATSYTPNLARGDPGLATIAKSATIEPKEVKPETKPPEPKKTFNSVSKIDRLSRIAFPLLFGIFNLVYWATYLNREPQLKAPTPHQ
T7 sequence (P18507 whole entry): T1 sequence (P18507 whole entry)
T7 sequence (P28472 whole entry): T1 sequence (P28472 whole entry)

[8] = Oral bioavailability in rat; type: ADME, organism-based; conditions: in vivo
In short: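 Male SD rats with jugular cannulas were fasted overnight and dosed either by tail-vein IV bolus or orally (n = 3 per route). Serial jugular blood samples were taken up to 8 h. Plasma was frozen at −20 °C, protein-precipitated with acetonitrile containing internal standard, and quantified by LC-MS/MS.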

[9] = biological target: T8, GABA-A receptor; alpha-2/beta-3/gamma-2 (Homo sapiens, UniProt P18507+P28472+P47869); assay: Binding affinity towards human gamma-aminobutyric-acid A receptor alpha-2-beta-3-gamma-2 using [3H]Ro-151788 expressed in L(tk-) cells; type: cell-based
T8 sequence (P18507 whole entry): T1 sequence (P18507 whole entry)
T8 sequence (P28472 whole entry): T1 sequence (P28472 whole entry)
T8 sequence (P47869 whole entry): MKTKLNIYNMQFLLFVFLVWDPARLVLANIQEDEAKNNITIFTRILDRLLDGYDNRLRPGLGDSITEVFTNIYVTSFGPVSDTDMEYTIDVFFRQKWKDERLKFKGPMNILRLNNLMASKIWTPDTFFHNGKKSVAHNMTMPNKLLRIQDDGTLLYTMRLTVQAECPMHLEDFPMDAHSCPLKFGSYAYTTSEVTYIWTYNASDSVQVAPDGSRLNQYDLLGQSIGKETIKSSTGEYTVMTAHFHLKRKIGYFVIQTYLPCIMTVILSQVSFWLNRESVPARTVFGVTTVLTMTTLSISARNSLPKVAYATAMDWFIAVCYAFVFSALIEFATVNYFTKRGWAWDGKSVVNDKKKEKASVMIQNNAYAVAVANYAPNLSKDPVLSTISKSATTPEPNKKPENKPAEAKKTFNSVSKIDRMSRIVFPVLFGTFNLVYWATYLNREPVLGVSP

[10] = biological target: T2, GABA-A receptor; alpha-5/beta-3/gamma-2 (Homo sapiens); assay: Percent maximum change in electrophysiological response in Xenopus oocytes expressing alpha-5-beta-3-gamma-2 GABA-A receptor; type: functional, cell-based; conditions: Oocyte; in short: as §1
[11] = biological target: T3, GABA-A receptor; alpha-1/beta-3/gamma-2 (Homo sapiens); assay: Percent maximum change in electrophysiological response in Xenopus oocytes expressing alpha-1-beta-3-gamma-2 GABA-A receptor; type: functional, cell-based; conditions: Oocyte; in short: as §1
[12] = biological target: T4, GABA-A receptor; alpha-3/beta-3/gamma-2 (Homo sapiens); assay: Percent maximum change in electrophysiological response in Xenopus oocytes expressing alpha-3-beta-3-gamma-2 GABA-A receptor; type: functional, cell-based; conditions: Oocyte; in short: as §1
[13] = biological target: T6, GABA-A receptor; alpha-2/beta-3/gamma-2 (Homo sapiens); assay: Percent maximum change in electrophysiological response in Xenopus oocytes expressing alpha-2-beta-3-gamma-2 GABA-A receptor; type: functional, cell-based; conditions: Oocyte; in short: as §1

Row | SMILES | Ki [1] [nM] | Efficacy [2] [%] | Efficacy [3] [%] | Efficacy [4] [%] | Ki [5] [nM] | Efficacy [6] [%] | Ki [7] [nM] | bioavailability [8] [%] | Ki [9] [nM] | Efficacy [10] [%] | Efficacy [11] [%] | Efficacy [12] [%] | Efficacy [13] [%]
1 | Cc1cccc(COc2nn3c(-c4nc(C)no4)nnc3c3c2C2CCC3CC2)n1 | 1.4 | -35 | -15 | -21 | 11 | -10 | 75.7 | < 1 |  |  |  |  | 
2 | Cc1cccc(COc2nn3c(-c4ccoc4)nnc3c3c2C2CCC3CC2)n1 |  | -24 | 27 | -4 |  | -5 |  |  |  |  |  |  | 
3 | Cc1cccc(COc2nn3c(-c4cc(C)on4)nnc3c3c2C2CCC3CC2)n1 |  | -29 | 21 | -1 |  | 14 |  | 3 |  |  |  |  | 
4 | Cc1cccc(COc2nn3c(-c4cnccn4)nnc3c3c2C2CCC3CC2)n1 | 1.8 | -9 | 12 | 19 | 10.6 | 8 | 84 |  | 28.4 |  |  |  | 
5 | Cc1cccc(COc2nn3c(-c4ccccc4)nnc3c3c2C2CCC3CC2)n1 | 3 | 14 | 53 | 44 | 23.7 | 35 | 122 |  | 44.5 |  |  |  | 
6 | Cc1cccc(COc2nn3c(-c4cc(C)on4)nnc3c3ccccc23)n1 |  | -15 | 15 | 3 |  | 12 |  |  |  |  |  |  | 
7 | Cc1cc(-c2nnc3c4c(c(OCc5ccccn5)nn23)CCCC4)no1 |  | -23 | 0.4 | -15 | 1.6 | -6 | 4.2 |  | 3.5 |  |  |  | 
8 | Cc1noc(-c2nnc3c4c(c(OCc5ccc(C)c(C)n5)nn23)C2CCC4CC2)n1 | 0.39 | -25 | 1 | -21 | 8.6 |  | 48.6 |  | 9.8 |  |  |  | 
9 | Cc1cccc(COc2nn3c(-c4ccccc4)nnc3c3ccccc23)n1 | 1.3 | 11 | 0.7 | -8.3 | 0.33 | -3.8 | 1.9 |  | 1 |  |  |  | 
10 | Cc1noc(-c2nnc3c4c(c(OCc5ccccc5Br)nn23)C2CCC4CC2)n1 | 1 | -42 | -12 | 12 | 6.2 | -18 | 58.5 |  | 16.5 |  |  |  | 
11 | CCOC(=O)c1ncn2c1[C@@H]1CCCN1C(=O)c1cc(OC)ccc1-2 |  | -12 | -12 | -3 |  | -17 |  |  |  | -21 | -18 | -11 | -26
12 | Cc1ccc(-c2nc3ccc(C)cn3c2CC(=O)N(C)C)cc1 [ZOLPIDEM] | > 10000 |  | 133 | 142 | 609 | 187 |  |  | 255 |  |  |  | 
